Blank lines part the entries; values can stand above or below the molecule they belong to.
What was measured:
[1] = system: skin allograft (BALB/c donor); test: Skin allograft rejection under tacrolimus immunosuppression; type: in vivo, C57BL/6 mice; details: 2 mg/kg I.P.; treated PODs 7, 12 n = 6; untreated POD 7 n = 8
Outline: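 Allograft recipients received tacrolimus 2 mg/kg i.p. or saline daily from POD −1 to POD 7, plus doses on PODs 9 and 11. FITC-labelled nanosensors (10 nmol by peptide) were given before transplant (POD −4) and on PODs 7 and 12, followed by 90-min urine collection. Urinary FITC was bead-purified with anti-FITC, converted to percent injected dose, and expressed as fold over pre-transplant; unpaired two-sided t-test.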

GzmB [2] = biological target: T1, GzmB (Mus musculus, UniProt P04187); test: In vivo GzmB activity imaging with NIR activatable probe; parameters: species or system C57BL/6 mice; details: 10 nmol by peptide, organs excised at 24 hours
T1 sequence (P04187 21-247): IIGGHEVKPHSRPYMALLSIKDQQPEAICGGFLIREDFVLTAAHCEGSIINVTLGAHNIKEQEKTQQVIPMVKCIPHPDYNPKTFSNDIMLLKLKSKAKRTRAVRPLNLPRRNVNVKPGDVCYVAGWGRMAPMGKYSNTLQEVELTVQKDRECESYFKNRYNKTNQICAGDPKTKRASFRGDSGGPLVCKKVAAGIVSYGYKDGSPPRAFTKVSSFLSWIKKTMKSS

murine Granzyme B = biological target: T2, murine Granzyme B (Mus musculus, UniProt P04187); test: In vitro protease cleavage assay of nanosensors with recombinant GzmB; type: biochemical
T2 sequence (P04187 21-247): T1 sequence (P04187 21-247)
Outline: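 Candidate GzmB substrates (6–12-mer, Ile at P4, Asp at P1) were conjugated to iron-oxide nanoparticles. They were incubated with recombinant GzmB in PBS + 1% BSA at 37 °C with fluorescence monitoring. Fluorescence traces were fitted to compare initial cleavage velocities.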

[3] = system: skin allograft and isograft; type: in vivo, C57BL/6 mice; details: POD 7 (peak), i.v., surface-labeled, mice with both grafts, n = 5
[4] = system: GzmB activity in skin allograft; test: Urinary prediction of acute rejection in skin graft mice; type: in vivo, C57BL/6 mice; details: FITC-labelled, 10 nmol by peptides, urine collected for 90 minutes, n = 6
Outline: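 This was a paired design in C57BL/6 recipients of BALB/c tail-skin grafts. FITC-labelled nanosensors (10 nmol by peptide) were dosed at POD −4 and at post-transplant days, and mice voided over plates for 90 min. Urinary FITC was captured on anti-FITC magnetic beads and quantified against a free-FITC ladder. Values were volume-normalised to percent injected dose, scaled to pre-transplant mean and variance; one-way ANOVA with Dunnett post-test.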

Immunogenicity study = type: in vivo, C57BL/6 mice; details: 10 nmol I.P., with or without complete Freund's adjuvant, total serum IgG, n = 3
Outline: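 On day 0, C57BL/6 mice received a single i.p. dose in one of five arms: free GzmB substrate peptide (10 nmol), nanosensors (10 nmol by peptide), nanosensors plus complete Freund's adjuvant, chicken ovalbumin (100 μg) plus CFA, or saline. Serum came from retro-orbital blood, was spun at 3,500 G for 5 min and stored at −80°C. Total IgG was then quantified by immunoassay.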

GzmB [5] = biological target: T1, GzmB; test: Tracking of cleaved fragments after in vivo GzmB cleavage; parameters: species or system C57BL/6 mice; details: POD 7, VT750-labelled, 10 nmol by peptides, 90 minutes post administration, tissue homogenates
[6] = Clearance of residual urine fluorescence after a single injection; type: in vivo, mice; details: n = 3
[7] = system: membrane attack complex (MAC); test: ELISA of membrane attack complex; parameters: species or system human; details: serum samples, MicroVue CH50 Eq EIA, after 1 hour, n = 3
Outline: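 Human control serum was mixed with activity nanosensors, and complement was triggered with heat-aggregated gamma globulin. Fluorescence was read for 1 h, then supernatants were assayed for membrane attack complex by CH50-equivalent EIA, which is proportional to CH50 U. Data are means ± s.e.m., n = 3, compared by one-way ANOVA with Tukey post-test.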

Molecule: C=CC[C@@H]1/C=C(\C)C[C@H](C)C[C@H](OC)[C@H]2O[C@@](O)(C(=O)C(=O)N3CCCC[C@H]3C(=O)O[C@H](/C(C)=C/[C@@H]3CC[C@@H](O)[C@H](OC)C3)[C@H](C)[C@@H](O)CC1=O)[C@H](C)C[C@@H]2OC [Tacrolimus]
- nanosensor urine signals of treated versus untreated allograft mice [1]: blunted compared to untreated mice

Molecule: kGGsIEFDSGGGs{PRA}c [activatable probe]
- probe activation in tissues, allograft versus isograft mice (GzmB [2]): significantly increased in allograft skin but statistically equivalent in all major organs

Molecule: AIEFD|SG
- initial cleavage velocity by recombinant GzmB (murine Granzyme B; library of 13 candidate substrates conjugated to IONPs, n = 4): highest initial cleavage velocity

- activation (fluorescence) in samples that contained recombinant GzmB (murine Granzyme B; saline, plasma or serum samples spiked with GzmB, 6 nM by NP, 300 nM by peptide, 37 °C, 60 minutes): markedly activated
Molecule: (FITC)AIEFDSGc [activity nanosensors]
- signal increase in skin allograft over skin isograft [3]: 4 fold
- post-graft urine signals from allograft recipients versus pre-graft baseline [4]: significantly elevated as early as POD 5
- induction of neutralizing antibodies (Immunogenicity study): do not induce neutralizing antibodies
- fluorescence in kidneys, allograft compared to isograft mice (GzmB [5]): 3 fold
- time to full clearance of residual urinary fluorescence [6]: ≤ 2 days
- MAC formation (complement activation by a foreign surface) [7]: no elevation in MAC formation

From PMC6452901 (Nature biomedical engineering, 2019)
